Measurements published in ChEMBL document CHEMBL5247635 (Eur J Med Chem, 2022).

Assays:
[1] = Thermodynamic aqueous solubility of compound at 25 degreeC measured after 24 hrs by HPLC analysis; format: physicochemical; settings: buffer, read-out: Therm_solubility
How it was run: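 Excess compound was suspended in water (pH 5.5), sonicated 10 min, equilibrated overnight at room temperature, and centrifuged. Supernatant was diluted and quantified by HPLC (UV 254 nm) against a five-point standard curve (10–500 µM).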

Trypanothione reductase [2] = target: T1, Trypanothione reductase (Leishmania infantum, UniProt A4HSF7); test: Disruption of HIS-FLAG-tagged recombinant Leishmania infantum TryR dimerization expressed in Escherichia coli Rossetta BL21 (DE3) cells incubated for 16 hrs by ELISA analysis
How it was run: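 400 nM HIS-FLAG-tagged LiTryR (co-purified with HIS-tagged LiTryR as heterodimer) incubated with compound (3.1–75 μM) in 50 mM Tris pH 8.0, 300 mM NaCl, 16 h, 37 °C with vigorous shaking; centrifuged, supernatant captured on α-FLAG plates, detected with HRP-α-HIS antibody and o-phenylenediamine, A490. Signal normalized to DMSO; IC50 by nonlinear regression; triplicate, three independent experiments.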

Trypanothione reductase [3] = target: Trypanothione reductase (Trypanosoma brucei brucei, UniProt P39051); test: Inhibition of HIS-tagged recombinant Trypanosoma brucei TryR oxidoreductase activity expressed in Escherichia coli in the presence of NADPH by spectrophotometry based DTNB-coupled assay
How it was run: (§1)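 HIS-tagged TryR from each species was expressed in E. coli. Activity was read by DTNB-coupled assay at 26 °C in 40 mM HEPES pH 7.5, 1 mM EDTA, 30 µM NADP+, 25 µM DTNB, 150 µM NADPH, 1.75% DMSO. Conditions were 50 µM TS2 and 0.5 nM enzyme; reaction started with NADPH + TS2. TNB absorbance at 412 nm. Three independent experiments.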

Trypanothione reductase [4] = target: Trypanothione reductase (Trypanosoma cruzi, UniProt P28593); test: Inhibition of HIS-tagged recombinant Trypanosoma cruzi TryR oxidoreductase activity expressed in Escherichia coli in the presence of NADPH by spectrophotometry based DTNB-coupled assay; how it was run: as §1
Trypanothione reductase [5] = target: Trypanothione reductase (Trypanosoma congolense, UniProt P13110); test: Inhibition of HIS-tagged recombinant Trypanosoma congolense TryR oxidoreductase activity expressed in Escherichia coli in the presence of NADPH by spectrophotometry based DTNB-coupled assay; how it was run: as §1
Leishmania infantum [6] = test: Antileishmanial activity against Leishmania infantum MCAN/ES/89/IPZ229/1/89 axenic amastigotes assessed as reduction in parasite viability treated for 24 hrs by PI staining based flow cytometry; format: functional, organism-based; settings: MCAN/ES/89/IPZ229/1/89, 24 h
How it was run: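 Axenic amastigotes were seeded from log-phase cultures at 10^5 parasites/mL in M199-based medium at pH 5.4. They were derived from promastigotes by 3 days at 37 °C. Compounds at 2.3–75 µM for 24 h at 37 °C. Viability read by propidium iodide flow cytometry. EC50 ± SE from three independent experiments, each in triplicate.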

[7] = Cytotoxicity against human HepG2 cells assessed as reduction in cell proliferation treated for 24 hrs by crystal violet staining based analysis; format: toxicity
[8] = Selectivity index, ratio of CC50 for human HepG2 cells to EC50 for Leishmania infantum MCAN/ES/89/IPZ229/1/89 axenic amastigotes; format: toxicity; settings: read-out: Ratio CC50/EC50
Leishmania infantum [9] = test: Antileishmanial activity against GFP-expressing Leishmania infantum intracellular amastigotes infected in human THP-1 derived macrophage cells assessed as reduction in parasite viability measured for 72 hrs by resazurin/alamar blue fluorometric assay; format: functional, organism-based
How it was run: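 Human THP-1-derived macrophages infected with GFP-expressing L. infantum amastigotes; compounds at 2.3–75 µM, infected cells monitored for 72 h. EC50 ± SE from three independent experiments.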

[10] = Cytotoxicity against human HepG2 cells assessed as reduction in cell proliferation measured after 72 hrs by crystal violet staining based analysis; format: toxicity
[11] = Selectivity index, ratio of CC50 for human HepG2 cells to EC50 for GFP-expressing Leishmania infantum intracellular amastigotes infected in human THP-1 derived macrophage cells; format: toxicity, cell-based; settings: read-out: Ratio CC50/EC50
Trypanothione reductase [12] = target: T1, Trypanothione reductase; test: Inhibition of HIS-tagged recombinant Leishmania infantum TryR oxidoreductase activity expressed in Escherichia coli in the presence of NADPH by spectrophotometry based DTNB-coupled assay
How it was run: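 HIS-tagged LiTryR was used in a DTNB-coupled assay at 26 °C. Buffer: 40 mM HEPES pH 7.5, 1 mM EDTA, 30 µM NADP+, 25 µM DTNB, 150 µM NADPH, 1.75% DMSO. Standard runs used 1 µM TS2 and 7 nM enzyme; cross-species runs used 50 µM TS2 and 0.5 nM enzyme. Started with NADPH + TS2; TNB read at 412 nm. Compounds were screened at 75 µM first. Three independent experiments.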

T1 sequence (A4HSF7 whole entry): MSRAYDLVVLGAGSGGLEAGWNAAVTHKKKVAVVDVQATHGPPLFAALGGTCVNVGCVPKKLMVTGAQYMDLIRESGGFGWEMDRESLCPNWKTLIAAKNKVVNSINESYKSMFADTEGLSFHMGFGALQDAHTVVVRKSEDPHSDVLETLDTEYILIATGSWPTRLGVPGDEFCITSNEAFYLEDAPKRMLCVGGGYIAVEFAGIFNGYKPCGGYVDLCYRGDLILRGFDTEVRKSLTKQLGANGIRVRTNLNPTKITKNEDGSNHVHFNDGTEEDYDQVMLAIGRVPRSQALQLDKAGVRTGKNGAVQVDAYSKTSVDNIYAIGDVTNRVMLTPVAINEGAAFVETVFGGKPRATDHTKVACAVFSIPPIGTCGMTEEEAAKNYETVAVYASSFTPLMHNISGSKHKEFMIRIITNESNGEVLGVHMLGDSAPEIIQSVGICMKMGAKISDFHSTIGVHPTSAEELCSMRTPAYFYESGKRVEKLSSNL
Trypanothione reductase (Trypanosoma cruzi, UniProt P28593), sequence (P28593 whole entry): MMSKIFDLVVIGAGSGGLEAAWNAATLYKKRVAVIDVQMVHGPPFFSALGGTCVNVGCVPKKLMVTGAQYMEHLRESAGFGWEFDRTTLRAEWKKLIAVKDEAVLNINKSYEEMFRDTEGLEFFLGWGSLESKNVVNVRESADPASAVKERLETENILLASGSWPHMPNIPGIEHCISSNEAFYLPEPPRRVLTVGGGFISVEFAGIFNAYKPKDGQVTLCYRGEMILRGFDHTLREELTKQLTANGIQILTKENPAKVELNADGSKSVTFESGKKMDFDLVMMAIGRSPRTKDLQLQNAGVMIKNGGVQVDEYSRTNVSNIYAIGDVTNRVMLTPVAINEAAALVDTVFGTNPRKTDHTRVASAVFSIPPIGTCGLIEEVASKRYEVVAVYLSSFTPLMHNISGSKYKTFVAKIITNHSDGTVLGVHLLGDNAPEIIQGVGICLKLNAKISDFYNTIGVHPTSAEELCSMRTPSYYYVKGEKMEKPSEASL
Trypanothione reductase (Trypanosoma brucei brucei, UniProt P39051), sequence (P39051 whole entry): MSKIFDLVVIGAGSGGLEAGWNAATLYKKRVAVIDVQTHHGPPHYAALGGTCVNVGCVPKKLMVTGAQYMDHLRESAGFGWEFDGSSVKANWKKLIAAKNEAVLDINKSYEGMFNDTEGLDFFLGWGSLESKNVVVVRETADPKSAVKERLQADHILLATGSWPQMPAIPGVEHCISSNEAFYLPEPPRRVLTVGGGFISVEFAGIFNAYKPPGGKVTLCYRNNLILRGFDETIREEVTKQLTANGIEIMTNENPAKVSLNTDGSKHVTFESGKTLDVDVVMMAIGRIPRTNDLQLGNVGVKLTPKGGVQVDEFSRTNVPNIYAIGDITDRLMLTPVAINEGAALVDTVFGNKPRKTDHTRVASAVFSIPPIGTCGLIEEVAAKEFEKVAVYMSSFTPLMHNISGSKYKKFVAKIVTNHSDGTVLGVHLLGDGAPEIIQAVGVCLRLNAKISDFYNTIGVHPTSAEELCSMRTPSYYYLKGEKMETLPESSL
Trypanothione reductase (Trypanosoma congolense, UniProt P13110), sequence (P13110 whole entry): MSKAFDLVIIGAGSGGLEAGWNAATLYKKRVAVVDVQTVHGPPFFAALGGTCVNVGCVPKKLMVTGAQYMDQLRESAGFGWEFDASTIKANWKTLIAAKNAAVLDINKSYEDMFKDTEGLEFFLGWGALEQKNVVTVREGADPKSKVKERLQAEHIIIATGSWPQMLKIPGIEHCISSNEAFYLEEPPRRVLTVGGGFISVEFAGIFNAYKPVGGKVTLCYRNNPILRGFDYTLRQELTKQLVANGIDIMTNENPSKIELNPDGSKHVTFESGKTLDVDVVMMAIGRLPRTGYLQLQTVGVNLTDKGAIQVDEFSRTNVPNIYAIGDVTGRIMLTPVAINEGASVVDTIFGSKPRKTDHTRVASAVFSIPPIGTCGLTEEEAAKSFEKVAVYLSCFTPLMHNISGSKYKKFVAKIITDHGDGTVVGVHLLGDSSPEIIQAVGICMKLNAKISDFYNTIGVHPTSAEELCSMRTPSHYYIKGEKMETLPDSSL

Compound	solubility thermodynamic at 24 h [1]	IC50 (Trypanothione reductase [2])	IC50 (Trypanothione reductase [3])	IC50 (Trypanothione reductase [4])	IC50 (Trypanothione reductase [5])	EC50 (Leishmania infantum [6])	CC50 at 24 h [7]	selectivity ratio [8]	EC50 (Leishmania infantum [9])	CC50 at 72 h [10]	selectivity ratio [11]	IC50 (Trypanothione reductase [12])
C[n+]1nn(-c2ccc(-c3nc(CCc4ccc5ccccc5c4)cs3)c(OCCN3CCNC3=O)c2)cc1CCCCN.O=C(O)C(F)(F)F.O=S(=O)([O-])C(F)(F)F	23500 µg/mL	> 75 µM	5.1 µM	9.2 µM	4.2 µM	12.9 µM	> 75 µM	> 5.8	27 µM	> 75 µM	> 2.8	–
C[n+]1nn(-c2ccc(-c3nc(-c4ccccc4)c(-c4ccccc4)s3)c(OCCN3CCNC3=O)c2)cc1CCCCN	–	–	–	–	–	12.9 µM	> 75 µM	> 5.8	73.8 µM	> 75 µM	–	3.9 µM
C[n+]1nn(-c2ccc(-c3nc(CCc4ccccc4)cs3)c(OCC3CCNCC3)c2)cc1CCCCN	–	> 75 µM	–	–	–	28.4 µM	> 75 µM	> 2.6	–	–	–	2.1 µM
C[n+]1nn(-c2ccc(-c3nc(CCc4ccc(Oc5ccccc5)cc4)c(-c4ccccc4)s3)c(OCCN3CCNC3=O)c2)cc1CCCCN	–	> 75 µM	–	–	–	8.9 µM	35.2 µM	4	–	–	–	7.8 µM
NCCCCc1cn(-c2ccc(-c3nc(CCc4cccc5ccccc45)cs3)c(OCCN3CCNC3=O)c2)nn1.O=C(O)C(F)(F)F	2100 µg/mL	–	–	–	–	–	–	–	> 75 µM	> 29 µM	< 1	–
C[n+]1nn(-c2ccc(-c3nc(CCc4ccc(-c5ccccc5)cc4)cs3)c(OCCN3CCNC3=O)c2)cc1CCCN.O=C(O)C(F)(F)F.O=S(=O)([O-])C(F)(F)F	21600 µg/mL	45.4 µM	–	–	–	4.8 µM	> 75 µM	> 15.6	7.3 µM	> 75 µM	> 10.3	–
C[n+]1nn(-c2ccc(-c3nc(-c4ccc(Oc5ccccc5)cc4)c(-c4ccccc4)s3)c(OCCN3CCNC3=O)c2)cc1CCCCN	–	> 75 µM	–	–	–	12.2 µM	> 75 µM	> 6.1	15 µM	42.6 µM	2.8	4.2 µM
C[n+]1nn(-c2ccc(-c3nc(CCc4ccccc4)cs3)c(OCCC3CCNCC3)c2)cc1CCCCN	–	–	–	–	–	> 75 µM	> 75 µM	< 1	–	–	–	2.2 µM
COc1cc(-n2cc(CCCCN)[n+](C)n2)ccc1-c1nc(CCc2ccccc2)cs1	–	> 75 µM	–	–	–	20 µM	> 75 µM	> 3.8	–	–	–	18.3 µM
C[n+]1nn(-c2ccc(-c3nc(-c4ccc(-c5ccccc5)cc4)c(-c4ccccc4)s3)c(OCCN3CCNC3=O)c2)cc1CCCCN	–	> 75 µM	–	–	–	6.4 µM	> 75 µM	> 12.3	14.1 µM	34.5 µM	2.4	4 µM
NCCCCc1cn(-c2ccc(-c3nc(CCc4ccccc4)cs3)c(OCCN3CCNC3=O)c2)nn1.O=C(O)C(F)(F)F	6400 µg/mL	–	–	–	–	–	–	–	29.4 µM	27.8 µM	< 1	–
C[n+]1nn(-c2ccc(-c3nc(CCc4ccc(-c5ccccc5)cc4)c(-c4ccccc4)s3)c(OCCN3CCNC3=O)c2)cc1CCCCN	–	> 75 µM	–	–	–	6 µM	46.5 µM	7.8	24.2 µM	54.5 µM	2.2	6.8 µM
C[n+]1nn(-c2ccc(-c3nc(CCC4Cc5ccccc5O4)cs3)c(OCCN3CCNC3=O)c2)cc1CCCCN (stereo not given)	–	> 75 µM	–	–	–	> 75 µM	> 75 µM	< 1	–	–	–	5.4 µM
NCCCc1cn(-c2ccc(-c3nc(CCc4ccc(-c5ccccc5)cc4)cs3)c(OCCN3CCNC3=O)c2)nn1.O=C(O)C(F)(F)F	2800 µg/mL	–	–	–	–	–	–	–	> 75 µM	37.3 µM	< 1	–
COc1cc(-n2cc(CCCCN)[n+](C)n2)ccc1-c1nc(CCc2ccc(-c3ccccc3)cc2)cs1	–	> 75 µM	–	–	–	7.6 µM	35.9 µM	4.7	–	–	–	5.5 µM
NCCCCc1cn(-c2ccc(-c3nc(-c4ccccc4)c(-c4ccccc4)s3)c(OCCN3CCNC3=O)c2)nn1	–	–	–	–	–	–	–	–	24.2 µM	> 75 µM	> 3.1	–
C[n+]1nn(-c2ccc(-c3nc(-c4ccccc4)cs3)c(OCCN3CCNC3=O)c2)cc1CCCCN	–	–	–	–	–	62.4 µM	> 75 µM	> 1.2	–	–	–	20.3 µM
CC[n+]1nn(-c2ccc(-c3nc(CCc4ccc(-c5ccccc5)cc4)cs3)c(OCCN3CCNC3=O)c2)cc1CCCCN	–	56.9 µM	–	–	–	14 µM	> 75 µM	> 5.6	10 µM	63.8 µM	6.4	–
CCCCCCCCCCCCCCCCOP(=O)([O-])OCC[N+](C)(C)C [MILTEFOSINE]	–	–	–	–	–	–	–	–	0.6 µM	> 75 µM	> 125	–
NCCCCc1cn(-c2ccc(-c3nc(CCc4ccc(-c5ccccc5)cc4)cs3)c(OCCN3CCNC3=O)c2)nn1.O=C(O)C(F)(F)F	200 µg/mL	–	–	–	–	–	–	–	52.1 µM	40.5 µM	< 1	–
C[n+]1nn(-c2ccc(-c3nc(CCc4ccccc4)cs3)c(OCCN3CCNC3=O)c2)cc1CCCN	–	–	–	–	–	> 75 µM	> 75 µM	< 1	–	–	–	42 µM
